Data reported in ChEMBL document CHEMBL4316598, “Synthesis, antiproliferative and apoptosis induction potential activities of novel bis(indolyl)hydrazide-hydrazone derivatives” (Bioorg Med Chem, 2019).
Activity calls are given as the source filed them. No cut-off for these calls is given here.

What was measured:
Homo sapiens = species on record: Homo sapiens; test: Inhibition of PKA phosphorylation (unknown origin) at 50 uM after 5 to 60 mins by bioluminescence assay relative to control
Outline: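 Kinase activity measured with compound at 1, 5, 10 and 50 μM, using a Kinase Reaction Rate Kit. Phosphorylation was followed by bioluminescent monitoring of ATP consumption, with light read at 5 min and 1 h. Staurosporine served as positive control. Data given as % kinase inhibition (% of control activity), from two separate experiments.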

MCF7 [1] = test: Induction of ERK/MAPK signal transduction pathway in human MCF7 cells assessed as increase in p53 phosphorylation; type: cell-based
MCF7 [2] = test: Induction of apoptosis in human MCF7 cells assessed as change in Bcl-2 level at 1 to 3 uM after 24 hrs by Western blot analysis; type: functional, cell-based
Outline: (§1)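 Cells were treated at 1, 3 and 5 µM for 24 h at 37 °C. Lysis was in ice-cold Triton X-100 buffer with protease and phosphatase inhibitors; nuclear proteins were extracted separately. Protein was quantified by BCA. Lysates were separated by electrophoresis, transferred to nitrocellulose and blocked in non-fat milk for 1 h. Primary antibody was applied overnight at 4 °C and secondary for 1 h at 28 °C. Detection was by enhanced chemiluminescence.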

HeLa [3] = test: Induction of apoptosis in human HeLa cells assessed as viable cells at 1 uM after 12 hrs by annexin-V FITC/propidium iodide staining based flow cytometric analysis relative to control; type: functional; conditions: read-out: Activity
Outline: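 Cells were grown in DMEM with 10% heat-inactivated FBS at 37 °C and 5% CO₂, then plated at 500,000 cells/well in 24-well plates. They were treated from a DMSO stock (DMSO ≤0.1%) for 8, 12 or 16 h. After a PBS wash, cells were resuspended in binding buffer (10 mM HEPES pH 7.4, 2.5 mM CaCl₂, 140 mM NaCl, 0.1% BSA), stained 40 min with FITC-annexin V, then with PI, and run on the flow cytometer immediately. Values are the mean of three independent experiments.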

[4] = molecular target: Mitogen-activated protein kinase; ERK1/ERK2 (Homo sapiens) (UniProt P27361+P28482); test: Activation of ERK1/2 phosphorylation in human MCF7 cells assessed as increase in ratio of phosphorylated ERK1/2 to total ERK1/2 level at 5 uM in presence of ERK1/2 inhibitor PD98059 by ELISA; type: cell-based
Outline: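 Cell-based ELISA: HeLa or MCF-7 cells (20×10^3/well) grown overnight at 37 °C, 5% CO2, treated with 5 μM, then fixed and blocked. Probed with rabbit anti-total and anti-phospho P38, JNK or ERK1/2 (1:100), then HRP anti-rabbit IgG. Result is the phospho/total ratio; inhibitor arms use […], […] or SP600125. n=3.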

MCF7 [5] = test: Induction of ERK/MAPK signal transduction pathway in human MCF7 cells assessed as increase in p21 level; type: cell-based
HeLa [6] = test: Induction of caspase-dependent apoptosis in human HeLa cells assessed as activation of caspase-7 at 1 to 3 uM after 24 hrs by Western blot analysis; type: functional, cell-based; outline: as §1
HeLa [7] = test: Induction of apoptosis in human HeLa cells assessed as effect on Mcl-1 long level at 1 to 3 uM after 24 hrs by Western blot analysis; type: functional, cell-based; outline: as §1

Chain of Mitogen-activated protein kinase; ERK1/ERK2 (Homo sapiens) (P27361 whole entry, looked up): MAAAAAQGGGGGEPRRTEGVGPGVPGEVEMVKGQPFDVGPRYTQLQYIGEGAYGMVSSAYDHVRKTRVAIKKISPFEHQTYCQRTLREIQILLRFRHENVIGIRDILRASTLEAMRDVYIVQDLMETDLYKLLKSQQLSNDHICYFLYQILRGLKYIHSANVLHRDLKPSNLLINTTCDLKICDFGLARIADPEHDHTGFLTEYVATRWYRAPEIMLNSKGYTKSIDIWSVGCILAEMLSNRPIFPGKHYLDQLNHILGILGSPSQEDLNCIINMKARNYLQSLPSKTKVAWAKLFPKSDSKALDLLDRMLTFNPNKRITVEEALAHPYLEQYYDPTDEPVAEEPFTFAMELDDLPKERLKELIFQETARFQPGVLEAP
Chain of Mitogen-activated protein kinase; ERK1/ERK2 (Homo sapiens) (P28482 whole entry, looked up): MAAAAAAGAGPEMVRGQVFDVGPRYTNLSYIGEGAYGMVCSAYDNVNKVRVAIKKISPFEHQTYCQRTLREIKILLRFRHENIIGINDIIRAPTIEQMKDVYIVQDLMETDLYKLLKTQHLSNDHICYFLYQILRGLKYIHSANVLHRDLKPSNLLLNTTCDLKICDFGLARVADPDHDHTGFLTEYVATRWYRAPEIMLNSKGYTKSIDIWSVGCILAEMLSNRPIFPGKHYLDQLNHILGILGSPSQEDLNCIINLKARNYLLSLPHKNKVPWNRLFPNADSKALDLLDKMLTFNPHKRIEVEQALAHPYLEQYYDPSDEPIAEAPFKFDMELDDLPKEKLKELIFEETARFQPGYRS

inhibition (Homo sapiens): 45% | Activity [4]: inactive
SMILES: Cn1cc(/C=N\NC(=O)c2cn(C)c3ccc(Br)cc23)c2ccccc21
Activity (MCF7 [1]): Active | Activity (MCF7 [2]): inactive | viability at 1 µM (HeLa [3]): 47.8% | Activity (MCF7 [5]): Active | Activity (HeLa [6]): inactive | Activity (HeLa [7]): inactive
